Values belong to the molecule of their own block, whether it stands above or below them.
Assays:
[1] = molecular target: T1, Human immunodeficiency virus type 1 reverse transcriptase (Human immunodeficiency virus 1, UniProt Q72547); assay: Inhibition of recombinant wild type HIV-1 reverse transcriptase using poly(rA)350/oligo(dT)16 as template/primer preincubated for 1 hr followed by substrate addition measured after 30 mins by pico-green reagent based fluorescence analysis
How it was run: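 Recombinant wild-type HIV-1 RT preincubated 1 h with inhibitor or DMSO. Substrate of r(A)350 template and d(T)16 primer then added, 30 min at room temperature. Quenched with EDTA, product detected with PicoGreen by fluorescence (ex 485/em 520 nm). Triplicate runs, normalized to DMSO controls to give IC50.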

[2] = Cytotoxicity against human MT2 cells assessed as cell growth inhibition after 5 days by MTT assay; type: cell-based; settings: time 5 day
How it was run: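 Human MT-2 T-cells were used in the same assay as the HIV-1 IIIB infection-protection test. CC50 was taken as the concentration inhibiting MT-2 cell growth by 50%, with measurements in triplicate.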

[3] = molecular target: T1, Human immunodeficiency virus type 1 reverse transcriptase; assay: Covalent inhibition of recombinant wild type HIV-1 reverse transcriptase using poly(rA)350/oligo(dT)16 as template/primer preincubated followed by substrate addition measured after 30 mins by pico-green reagent based fluorescence analysis
[4] = molecular target: T1, Human immunodeficiency virus type 1 reverse transcriptase; assay: Covalent inhibition of recombinant wild type HIV-1 reverse transcriptase using poly(rA)350/oligo(dT)16 as template/primer preincubated followed by substrate addition measured after 48 hrs by pico-green reagent based fluorescence analysis
How it was run: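 Recombinant WT HIV-1 RT preincubated with inhibitor or DMSO control (1 h for line 3, 48 h for line 4). Substrate solution with r(A)350 template and d(T)16 primer then added, reacted 30 min at room temperature, and quenched with EDTA. Product quantified with PicoGreen by fluorescence (ex 485, em 520 nm). Triplicate runs, normalized to DMSO controls to give IC50.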

[5] = Covalent inhibition of HIV-1 reverse transcriptase Tyr181Cys mutant; set-up: species or system Human immunodeficiency virus 1

IC50 [1]: 3 nM
Structure (SMILES): N#C/C=C/c1cc(Cl)cc(Oc2ccc(Cl)cc2OCCn2ccc(=O)[nH]c2=O)c1
CC50 at 120 h [2]: 10000 nM

Structure (SMILES): N#Cc1cc(Cl)cc(Oc2cc(OS(=O)(=O)F)ccc2OCCn2ccc(=O)[nH]c2=O)c1
CC50 at 120 h [2]: 100000 nM

Structure (SMILES): Cn1c(=O)ccn(CCOc2cc(OS(=O)(=O)F)ccc2Oc2cc(Cl)cc(C#N)c2)c1=O
IC50 [3]: 246 nM | CC50 at 120 h [2]: 40000 nM

Structure (SMILES): N#Cc1cc(Cl)cc(Oc2ccc(S(=O)(=O)F)cc2OCCn2ccc(=O)[nH]c2=O)c1
IC50 [3]: 5000 nM | CC50 at 120 h [2]: 90000 nM

Structure (SMILES): N#Cc1cc(Cl)cc(Oc2ccc(OS(=O)(=O)F)cc2OCCn2ccc(=O)[nH]c2=O)c1
IC50 [3]: 103 nM | IC50 [4]: 163 nM | CC50 at 120 h [2]: 66000 nM | IC50 [5]: 45 nM

Structure (SMILES): N#Cc1ccc2c(Oc3ccc(OS(=O)(=O)F)cc3OCCn3ccc(=O)[nH]c3=O)cc(Cl)cc2c1
IC50 [3]: 14.7 nM | CC50 at 120 h [2]: 15000 nM

Structure (SMILES): N#Cc1cc(Cl)cc(Oc2cc(OS(=O)(=O)F)ccc2Cl)c1
IC50 [3]: 833 nM | CC50 at 120 h [2]: 78000 nM

Structure (SMILES): N#Cc1cc2c(Oc3ccc(OS(=O)(=O)F)cc3OCCn3ccc(=O)[nH]c3=O)cc(Cl)cn2c1
IC50 [3]: 42.4 nM | CC50 at 120 h [2]: 26000 nM | IC50 [5]: 41 nM

Structure (SMILES): N#C/C=C/c1cc(Cl)cc(Oc2ccc(OS(=O)(=O)F)cc2OCCn2ccc(=O)[nH]c2=O)c1
IC50 [3]: 119 nM | CC50 at 120 h [2]: 45000 nM

Structure (SMILES): N#C/C=C/c1cc(F)cc(Oc2ccc(OS(=O)(=O)F)cc2OCCn2ccc(=O)[nH]c2=O)c1
IC50 [3]: 150 nM | CC50 at 120 h [2]: 42000 nM

Structure (SMILES): Cn1c(=O)ccn(CCOc2cc(OS(=O)(=O)F)ccc2Oc2cccn3cc(C#N)cc23)c1=O
IC50 [3]: 164 nM | IC50 [4]: 1110 nM | CC50 at 120 h [2]: 75000 nM | IC50 [5]: 202 nM

Structure (SMILES): N#Cc1cc(Cl)cc(Oc2ccc(OS(=O)(=O)F)cc2Cl)c1
IC50 [3]: 4900 nM | CC50 at 120 h [2]: 50000 nM

Structure (SMILES): N#Cc1ccc2c(Oc3ccc(OS(=O)(=O)F)cc3OCCn3ccc(=O)[nH]c3=O)cccc2c1
IC50 [3]: 82.3 nM | CC50 at 120 h [2]: 62000 nM

Structure (SMILES): N#Cc1cc2c(Oc3ccc(OS(=O)(=O)F)cc3OCCn3ccc(=O)[nH]c3=O)cc(F)cn2c1
IC50 [3]: 64 nM | IC50 [4]: 429 nM | CC50 at 120 h [2]: 55000 nM | IC50 [5]: 63 nM

Structure (SMILES): Cn1c(=O)ccn(CCOc2cc(S(=O)(=O)F)ccc2Oc2cc(Cl)cc(C#N)c2)c1=O
IC50 [3]: 375 nM | CC50 at 120 h [2]: 60000 nM

Structure (SMILES): Cc1ccnc2c1NC(=O)c1cccnc1N2C1CC1 [NEVIRAPINE]
CC50 at 120 h [2]: > 100000 nM

IC50 [3]: 38 nM
Structure (SMILES): Cc1cc(/C=C/C#N)cc(C)c1Nc1ccnc(Nc2ccc(C#N)cc2)n1 [RILPIVIRINE]
CC50 at 120 h [2]: 8000 nM

From ChEMBL document CHEMBL4673404, “Covalent Inhibition of Wild-Type HIV-1 Reverse Transcriptase Using a Fluorosulfate Warhead” (ACS Med Chem Lett, 2021)
